Apaf1 inhib = inhibitors of human Apaf-1 apoptosome; inhibition, % at 20 µM; reconstituted apoptosome caspase-3 activity, DEVD-Rh110 fluorescence; actives 0.71% (n = 330,000); active = inhibition of at least 40% at 20 µM;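 also: plate controls were DMSO wells for no effect and DEVD-CHO caspase inhibitor wells for full effect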
Target sequence (O14727 whole entry, looked up): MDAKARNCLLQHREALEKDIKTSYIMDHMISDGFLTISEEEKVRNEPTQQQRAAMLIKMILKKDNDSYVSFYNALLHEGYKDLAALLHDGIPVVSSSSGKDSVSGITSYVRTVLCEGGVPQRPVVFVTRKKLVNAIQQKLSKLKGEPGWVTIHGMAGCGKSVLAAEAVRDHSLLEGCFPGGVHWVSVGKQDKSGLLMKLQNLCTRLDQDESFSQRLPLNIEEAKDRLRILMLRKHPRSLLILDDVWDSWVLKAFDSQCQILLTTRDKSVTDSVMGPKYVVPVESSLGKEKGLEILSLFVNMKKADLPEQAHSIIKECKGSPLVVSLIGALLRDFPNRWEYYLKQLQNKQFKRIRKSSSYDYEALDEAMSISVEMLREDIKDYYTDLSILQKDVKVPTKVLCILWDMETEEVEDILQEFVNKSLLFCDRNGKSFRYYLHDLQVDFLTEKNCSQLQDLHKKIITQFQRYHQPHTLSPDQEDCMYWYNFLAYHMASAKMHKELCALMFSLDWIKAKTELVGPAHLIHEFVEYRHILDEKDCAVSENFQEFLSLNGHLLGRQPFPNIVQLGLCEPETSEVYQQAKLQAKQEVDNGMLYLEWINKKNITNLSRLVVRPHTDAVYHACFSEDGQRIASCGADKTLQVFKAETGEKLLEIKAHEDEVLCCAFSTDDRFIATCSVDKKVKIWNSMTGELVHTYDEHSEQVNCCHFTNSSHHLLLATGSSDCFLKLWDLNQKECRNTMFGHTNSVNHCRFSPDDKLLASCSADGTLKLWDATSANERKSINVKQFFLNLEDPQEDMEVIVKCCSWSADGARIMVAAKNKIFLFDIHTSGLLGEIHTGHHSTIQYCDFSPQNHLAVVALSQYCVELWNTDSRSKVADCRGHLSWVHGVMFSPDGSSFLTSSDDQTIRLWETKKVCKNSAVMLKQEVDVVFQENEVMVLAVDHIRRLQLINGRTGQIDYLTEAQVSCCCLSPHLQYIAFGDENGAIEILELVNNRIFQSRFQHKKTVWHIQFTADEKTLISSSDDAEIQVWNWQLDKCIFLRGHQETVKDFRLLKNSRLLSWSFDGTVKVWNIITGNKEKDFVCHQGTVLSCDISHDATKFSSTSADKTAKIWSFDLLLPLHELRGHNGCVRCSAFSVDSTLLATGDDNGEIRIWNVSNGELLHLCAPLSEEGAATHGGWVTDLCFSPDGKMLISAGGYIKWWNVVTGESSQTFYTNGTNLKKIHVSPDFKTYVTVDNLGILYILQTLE
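Assay system – apoptosome proteins · Medium – Hepes buffer, pH 7.5 · Also added – cytochrome c with DEVD-Rh110 · Timing – 30 min compound preincubation, 50 min activation, room temperature · Detection – Rh110 fluorescence, excitation 480 nm, emission 540 nm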
Mdm2 MdmX PPI = inhibitors of human Mdm2/MdmX interaction; O15151+Q00987; SaOS-2 split-luciferase Mdm2/MdmX complementation, luminescence; actives 3% (n = 330,000); inhibition, % at 8 µM;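 active = inhibition of at least 50% at 8 µM in the primary screen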
UPR CHOP act = apoptotic UPR (CHOP) activation; CHO-CHOP luciferase reporter, luminescence; percent of tunicamycin response over DMSO baseline; activation, % at 10 µM; actives 0.34% (n = 330,000); AID 449763;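 active = at 10 µM dose, activation of 40% or more, normalized to positive control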;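 also: 100% = tunicamycin at 10 µg/mL and 0% = DMSO alone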
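Dosing – one dose, 10 µM in 0.5% DMSO · System – CHO-CHOP cells, stable luciferase reporter of PERK-eIF2a-CHOP signalling · Input – 500 cells/well · Control set – tunicamycin 10 µg/mL final as positive, DMSO-only wells as negative · Timing – 6 h compound treatment, 37 °C · Measure – % activation vs tunicamycin · Technique – luminescence read with Steady-Glo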
UBC13 inh = human UBC13 polyubiquitination inhibition. P61088. UBC13 polyubiquitin chain formation, TR-FRET. inhibition, % at 20 µM. actives 0.47% (n = 330,000). AID 485273; in the data active = inhibition above about 45%, passing the limit was not always enough
UPR XBP1 act = activators of adaptive arm of unfolded protein response (XBP1) | CHO-XBP1 luciferase reporter, IRE1-XBP1 UPR activation, luminescence; percent of tunicamycin response, DMSO as zero | activation, % at 20 µM | actives 0.33% (n = 330,000) | AID 463104;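 active = versus positive control, 20 µM dose yields 30% or more activation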;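 also: 100% = tunicamycin at 10 µg/mL and 0% = DMSO only wells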
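Assay system: CHO-XBP1 luciferase reporter cells; Schedule: 6 h treatment, 37 °C; Detection: glow luminescence from Steady-Glo reagent; Benchmarks: high control tunicamycin 10 µg/mL final, low control DMSO vehicle only.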
Mdm2 MdmX conf = confirmation of human Mdm2/MdmX interaction inhibitors; shares compounds with Mdm2 MdmX PPI; Mdm2-MdmX binding, luminescent assay; inhibition, % at 8 µM; actives 55% (n = 10,000); in the data active = inhibition above about 40%
Full FLuc ctr = inhibits full-length luciferase, flagging false Mdm2/MdmX hits; shares compounds with Mdm2 MdmX PPI; SaOS-2 full-length luciferase counterscreen, luminescence; inhibition, % at 8 µM; actives 77% (n = 6,200);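 active = mean inhibition at 8 µM reaching about 37%, which flags the compound as non-specific, limit read from the data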;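 also: p53-null SaOS-2 cells with luciferase driven by a doxycycline-inducible promoter; compound on cells about two nights before reading with doxycycline added after day one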
* = called active by the depositor. Shown are actives, neighbours in structure and some others; about 4.1% of the full set was active somewhere.

For O=C(C[n+]1cccc(C(=O)N/N=C/c2cccc([N+](=O)[O-])c2)c1)c1ccccc1 the results were Apaf1 inhib 35, Mdm2 MdmX PPI 23, UPR CHOP act 2, UBC13 inh 6 and UPR XBP1 act -2.
Screening COC(=O)c1c(C)n(-c2ccc(C)cc2)c2ccc(O)cc12 returned Apaf1 inhib 7, Mdm2 MdmX PPI 53*, UPR CHOP act 4, UBC13 inh 10, UPR XBP1 act 0, Mdm2 MdmX conf 46* and Full FLuc ctr 55*.
For Cc1cc(C(=O)N/N=C/c2cccc([N+](=O)[O-])c2O)n[nH]1 the results were Apaf1 inhib -1, Mdm2 MdmX PPI 15, UPR CHOP act -2, UBC13 inh -77 and UPR XBP1 act 2.
Screening CCOC(=O)C(C)Oc1cccc2c(=O)n(CC(=O)NCc3ccc(F)cc3)ccc12 (configuration not stated) returned Apaf1 inhib -24, Mdm2 MdmX PPI 69*, UPR CHOP act 0, UBC13 inh 6, UPR XBP1 act 9, Mdm2 MdmX conf 61* and Full FLuc ctr 88*.
For Cc1cccc(NC(=O)C(C)OC(=O)c2ccccc2NS(=O)(=O)c2cc(C)c(C)c([N+](=O)[O-])c2)c1 (configuration not stated) the results were Apaf1 inhib 9, Mdm2 MdmX PPI 62*, UPR CHOP act -2, UBC13 inh 1, UPR XBP1 act -4 and Mdm2 MdmX conf 16.
Screening CC1=Nc2cc(C(=O)NCC3CCCO3)ccc2Sc2ccc(Br)cc21 (configuration not stated) returned Apaf1 inhib -16, Mdm2 MdmX PPI 56*, UPR CHOP act 0, UBC13 inh 11, UPR XBP1 act 1, Mdm2 MdmX conf 60* and Full FLuc ctr 61*.
`CCCN(C(=O)CCl)C1=CCCCC1` gave Apaf1 inhib -2, Mdm2 MdmX PPI 85*, UPR CHOP act 1, UBC13 inh -6, UPR XBP1 act -8 and Mdm2 MdmX conf 27.
Screening Cc1cccc2cc(C#N)c(SCc3nnc(-c4ccccc4[N+](=O)[O-])o3)nc12 returned Apaf1 inhib 10, Mdm2 MdmX PPI 59*, UPR CHOP act 0, UBC13 inh -14, UPR XBP1 act 3 and Mdm2 MdmX conf 17.
`S=C(NCc1ccccc1)Nc1cccc2cnccc12` gave Apaf1 inhib 4, Mdm2 MdmX PPI 24, UPR CHOP act 0, UBC13 inh -6 and UPR XBP1 act -5.
For CCOC(=O)c1[nH]c(C)c(C(=O)Nc2ccccc2C)c1C the results were Apaf1 inhib -7, Mdm2 MdmX PPI 56*, UPR CHOP act 1, UBC13 inh 7, UPR XBP1 act 0, Mdm2 MdmX conf 62* and Full FLuc ctr 49*.
Screening Cc1cccc(OCCCC(=O)Nc2nc3ccccc3[nH]2)c1 returned Apaf1 inhib 1, Mdm2 MdmX PPI 76*, UPR CHOP act -1, UBC13 inh -2, UPR XBP1 act -1, Mdm2 MdmX conf 74* and Full FLuc ctr 65*.
`CC(C)(CN1CCCC1)NS(=O)(=O)c1ccc(Cl)cc1` gave Apaf1 inhib -3, Mdm2 MdmX PPI -27, UPR CHOP act 0, UBC13 inh 2 and UPR XBP1 act 5.
COc1cccc(C(=O)c2c(C)c(CCC#N)n3ccccc23)c1 was read as Apaf1 inhib 4, Mdm2 MdmX PPI 4, UPR CHOP act 1, UBC13 inh -10 and UPR XBP1 act 0.
`CCCCCCCCn1ccc(=N)cc1` gave Apaf1 inhib -15, Mdm2 MdmX PPI 55*, UPR CHOP act 16, UBC13 inh 5, UPR XBP1 act 1, Mdm2 MdmX conf 61* and Full FLuc ctr 48*.

Screening data: PubChem, Sanford-Burnham Center for Chemical Genomics
